Experimental data published in ChEMBL document CHEMBL3585293, “Design, antiviral and cytostatic properties of isoxazolidine-containing amonafide analogues” (Bioorg Med Chem, 2015).
The source made the active and inactive calls. The calls are words filed in the database; no cut-off is given here.

What was measured:
MDCK = assay: Cytotoxicity against MDCK cells assessed cell viability by MTS assay; type: cell-based, Canis lupus familiaris; settings: dog
Summary of the method: (§1)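 Cells were exposed to a range of compound concentrations. Viability was measured by the colorimetric formazan-based MTS assay.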

[1] = Cytotoxicity against HEL cells assessed as alternation of cell morphology by microscopic analysis; type: cell-based; settings: human
[2] = Cytotoxicity against CRFK cells assessed cell viability by MTS assay; type: cell-based, Felis catus; settings: cat; summary of the method: as §1
Human alphaherpesvirus 3 [3] = assay: Antiviral activity against thymidine kinase-deficient Varicella-zoster virus infected in HEL cells assessed as reduction of virus-induced plaque formation; type: functional, organism-based; settings: Human alphaherpesvirus 3, HEL
Summary of the method: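 Plaque-reduction assay in HEL cells. TK+ VZV strains were Oka and YS; TK- strains were 07-1 and YS-R. Virus input was 100 PFU, with graded compound concentrations. Plaques were counted once formation was complete in untreated infected controls. Two independent experiments were run.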

Cytomegalovirus [4] = assay: Antiviral activity against Cytomegalovirus AD-169 infected in HEL cells assessed as reduction of virus-induced cytopathogenicity; type: functional, organism-based; settings: Human betaherpesvirus 5, AD-169, HEL
Cytomegalovirus [5] = assay: Antiviral activity against Cytomegalovirus Davis infected in HEL cells assessed as reduction of virus-induced cytopathogenicity; type: functional, organism-based; settings: Human betaherpesvirus 5, Davis
L1210 = assay: Cytotoxicity against mouse L1210 cells assessed as inhibition of cell proliferation; type: functional, cell-based
Human alphaherpesvirus 3 [6] = assay: Antiviral activity against Varicella-zoster virus expressing thymidine kinase infected in HEL cells assessed as reduction of virus-induced plaque formation; type: functional, organism-based; settings: Human alphaherpesvirus 3, HEL
Summary of the method: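 Plaque-reduction assay in HEL cells. TK+ VZV strains were Oka and YS; TK- strains were 07-1 and YS-R. Virus input was 100 PFU, with graded compound concentrations. Plaques were counted once formation was complete in untreated infected controls. […] Two independent experiments were run.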

CCRF-CEM = assay: Cytotoxicity against human CEM cells assessed as inhibition of cell proliferation; type: functional, cell-based
HeLa = assay: Cytotoxicity against human HeLa cells assessed as inhibition of cell proliferation; type: functional, cell-based
[7] = system: Respiratory syncytial virus; assay: Antiviral activity against Respiratory syncytial virus infected in human Hela cells assessed as reduction of virus-induced cytopathogenicity; type: functional, organism-based
Summary of the method: (§2)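 Confluent monolayers were infected with 100 CCID50 of virus (1 CCID50 infects 50% of cultures) or 20 PFU. The cultures were then incubated with varying test compound concentrations. Cytopathicity was scored once it was complete in untreated infected controls.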

Influenza A virus = assay: Antiviral activity against Influenza A virus (A/PR/8/34(H1N1)) infected in MDCK cells assessed as reduction of virus-induced cytopathogenicity; type: functional, organism-based; settings: A/Puerto Rico/8/1934(H1N1)
Summary of the method: (§3)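 MDCK cells, grown confluent in 96-well plates, were infected with influenza A/PR/8 (H1N1), A/HK/7/87 (H3N2) or B/HK/5/72 at 100 CCID50 or 20 PFU and exposed to varying compound concentrations. Cytopathic effect was recorded when it reached completion in untreated virus controls. EC50 is the concentration that halves virus-induced cytopathicity.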

Reovirus sp. = assay: Antiviral activity against Reovirus infected in African green monkey Vero cells assessed as reduction of virus-induced cytopathogenicity; type: functional, organism-based; summary of the method: as §2
Feline coronavirus = assay: Antiviral activity against Feline coronavirus infected in CRFK cells assessed as reduction of virus-induced cytopathogenicity; type: functional, organism-based; summary of the method: as §2
Human respirovirus 3 = assay: Antiviral activity against Parainfluenza virus 3 infected in African green monkey Vero cells assessed as reduction of virus-induced cytopathogenicity; type: functional, organism-based; summary of the method: as §2
[8] = system: Vesicular stomatitis virus; assay: Antiviral activity against Vesicular stomatitis virus infected in human HeLa cells assessed as reduction of virus-induced cytopathogenicity; type: functional, organism-based
Summary of the method: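 Confluent Vero (Coxsackie B4) or HeLa (vesicular stomatitis virus) monolayers in 96-well plates were inoculated with 100 CCID50 virus or 20 PFU and incubated with varying compound concentrations. Cytopathicity was scored once complete in untreated infected controls. […] Two separate experiments were run.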

Sindbis virus = assay: Antiviral activity against Sindbis virus infected in African green monkey Vero cells assessed as reduction of virus-induced cytopathogenicity; type: functional, organism-based; summary of the method: as §2
Influenza B virus = assay: Antiviral activity against Influenza B virus (B/HK/5/72) infected in MDCK cells assessed as reduction of virus-induced cytopathogenicity; type: functional, cell-based; settings: B/Hong Kong/05/1972; summary of the method: as §3
Human adenovirus 2 = assay: Antiviral activity against Human adenovirus 2 infected in HEL cells assessed as reduction of virus-induced cytopathogenicity; type: functional, organism-based; summary of the method: as §2
Influenza A virus H3N2 = assay: Antiviral activity against Influenza A virus H3N2 infected in MDCK cells assessed as reduction of virus-induced cytopathogenicity; type: functional, organism-based; summary of the method: as §3
Felid alphaherpesvirus 1 = assay: Antiviral activity against Feline herpesvirus infected in CRFK cells assessed as reduction of virus-induced cytopathogenicity; type: functional, organism-based; summary of the method: as §2

CCCN1C(=O)c2cccc3cc(NC(=O)[C@H]4C[C@@H](P(=O)(OCC)OCC)N(C)O4)cc(c23)C1=O (racemic)
CC50 (MDCK): > 100 µM
MCC [1]: > 100 µM
CC50 [2]: > 100 µM
EC50 (Human alphaherpesvirus 3 [3]): 38 µM
EC50 (Cytomegalovirus [4]): 45 µM
EC50 (Cytomegalovirus [5]): 45 µM
IC50 (L1210): 76 µM
EC50 (Human alphaherpesvirus 3 [6]): 20 µM
IC50 (CCRF-CEM): 47 µM
IC50 (HeLa): 70 µM

CCCN1C(=O)c2cccc3cc(NC(=O)[C@@H]4C[C@@H](P(=O)(OCC)OCC)N(C)O4)cc(c23)C1=O (racemic)
CC50 (MDCK): 46.2 µM
MCC [1]: > 100 µM
EC50 (Human alphaherpesvirus 3 [3]): 40 µM
EC50 (Cytomegalovirus [4]): > 20 µM
EC50 (Cytomegalovirus [5]): 45 µM
IC50 (L1210): 41 µM
EC50 (Human alphaherpesvirus 3 [6]): 28 µM
IC50 (CCRF-CEM): 28 µM
IC50 (HeLa): 74 µM

CCCCN1C(=O)c2cccc3cc(NC(=O)[C@H]4C[C@@H](P(=O)(OCC)OCC)N(C)O4)cc(c23)C1=O (racemic)
MCC [1]: ≥ 100 µM
EC50 (Human alphaherpesvirus 3 [3]): 38 µM
EC50 (Cytomegalovirus [4]): > 20 µM
EC50 (Cytomegalovirus [5]): > 20 µM
IC50 (L1210): 28 µM
EC50 (Human alphaherpesvirus 3 [6]): 20 µM
IC50 (CCRF-CEM): 19 µM

CCCCN1C(=O)c2cccc3cc(NC(=O)[C@@H]4C[C@@H](P(=O)(OCC)OCC)N(C)O4)cc(c23)C1=O (racemic)
CC50 (MDCK): > 100 µM
MCC [1]: ≥ 100 µM
CC50 [2]: > 100 µM
EC50 (Human alphaherpesvirus 3 [3]): 40 µM
EC50 (Cytomegalovirus [4]): > 20 µM
EC50 (Cytomegalovirus [5]): > 20 µM
IC50 (L1210): 85 µM
EC50 (Human alphaherpesvirus 3 [6]): 28 µM
IC50 (CCRF-CEM): 25 µM
IC50 (HeLa): 78 µM

CCOP(=O)(OCC)[C@@H]1C[C@H](C(=O)Nc2cc3c4c(cccc4c2)C(=O)N(CC(C)C)C3=O)ON1C (racemic)
CC50 (MDCK): 51.8 µM
MCC [1]: > 100 µM
CC50 [2]: > 100 µM
EC50 (Cytomegalovirus [4]): 45 µM
EC50 (Cytomegalovirus [5]): 45 µM
IC50 (L1210): 73 µM
IC50 (CCRF-CEM): 26 µM
IC50 (HeLa): 49 µM

CCOP(=O)(OCC)[C@@H]1C[C@H](C(=O)Nc2cc3c4c(cccc4c2)C(=O)N(CCN(CC)CC)C3=O)ON1C (racemic)
MCC [1]: > 100 µM
CC50 [2]: > 100 µM
EC50 (Human alphaherpesvirus 3 [3]): 36 µM
EC50 (Cytomegalovirus [4]): 100 µM
EC50 (Cytomegalovirus [5]): ≥ 100 µM
IC50 (L1210): 16 µM
EC50 (Human alphaherpesvirus 3 [6]): > 20 µM
IC50 (CCRF-CEM): 23 µM
IC50 (HeLa): 7.3 µM

CCOP(=O)(OCC)[C@@H]1C[C@@H](C(=O)Nc2cc3c4c(cccc4c2)C(=O)N(CCN(CC)CC)C3=O)ON1C (racemic)
CC50 (MDCK): > 100 µM
MCC [1]: ≥ 100 µM
EC50 (Human alphaherpesvirus 3 [3]): > 20 µM
EC50 (Cytomegalovirus [4]): 55 µM
EC50 (Cytomegalovirus [5]): 49 µM
IC50 (L1210): 11 µM
EC50 (Human alphaherpesvirus 3 [6]): > 20 µM
IC50 (CCRF-CEM): 21 µM
IC50 (HeLa): 13 µM

CCOP(=O)(OCC)[C@@H]1C[C@@H](C(=O)Nc2cc3c4c(cccc4c2)C(=O)N(CC(C)C)C3=O)ON1C (relative stereo)
CC50 (MDCK): > 100 µM
MCC [1]: > 100 µM
EC50 (Human alphaherpesvirus 3 [3]): > 100 µM
EC50 (Cytomegalovirus [4]): > 100 µM
EC50 (Cytomegalovirus [5]): > 100 µM
IC50 (L1210): 72 µM
EC50 (Human alphaherpesvirus 3 [6]): > 100 µM
IC50 (CCRF-CEM): 48 µM
IC50 (HeLa): 56 µM

CCOP(=O)(OCC)[C@@H]1C[C@@H](CN2C(=O)c3cccc4cc(N)cc(c34)C2=O)ON1C (relative stereo)
Activity [7]: inactive
Activity (Influenza A virus): inactive
Activity (Reovirus sp.): inactive
Activity (Feline coronavirus): inactive
Activity (Human respirovirus 3): inactive
Activity [8]: inactive
Activity (Sindbis virus): inactive
Activity (Influenza B virus): inactive
Activity (Human adenovirus 2): inactive
Activity (Influenza A virus H3N2): inactive
Activity (Felid alphaherpesvirus 1): inactive

CCOP(=O)(OCC)[C@@H]1C[C@@H](CN2C(=O)c3cccc4cc(NC(C)=O)cc(c34)C2=O)ON1C (relative stereo)
Activity [7]: inactive
Activity (Influenza A virus): inactive
Activity (Reovirus sp.): inactive
Activity (Feline coronavirus): inactive
Activity (Human respirovirus 3): inactive
Activity [8]: inactive
Activity (Sindbis virus): inactive
Activity (Influenza B virus): inactive
Activity (Human adenovirus 2): inactive
Activity (Influenza A virus H3N2): inactive
Activity (Felid alphaherpesvirus 1): inactive

CCOP(=O)(OCC)[C@@H]1C[C@@H](CN2C(=O)c3cccc4cc([N+](=O)[O-])cc(c34)C2=O)ON1C (relative stereo)
Activity [7]: inactive
Activity (Influenza A virus): inactive
Activity (Reovirus sp.): inactive
Activity (Feline coronavirus): inactive
Activity (Human respirovirus 3): inactive
Activity [8]: inactive
Activity (Sindbis virus): inactive
Activity (Influenza B virus): inactive
Activity (Human adenovirus 2): inactive
Activity (Influenza A virus H3N2): inactive
Activity (Felid alphaherpesvirus 1): inactive

CCOP(=O)(OCC)[C@@H]1C[C@@H](CN2C(=O)c3cccc4cccc(c34)C2=O)ON1C (relative stereo)
Activity [7]: inactive
Activity (Influenza A virus): inactive
Activity (Reovirus sp.): inactive
Activity (Feline coronavirus): inactive
Activity (Human respirovirus 3): inactive
Activity [8]: inactive
Activity (Sindbis virus): inactive
Activity (Influenza B virus): inactive
Activity (Human adenovirus 2): inactive
Activity (Influenza A virus H3N2): inactive
Activity (Felid alphaherpesvirus 1): inactive

CCOP(=O)(OCC)[C@@H]1C[C@H](CN2C(=O)c3cccc4cc(N)cc(c34)C2=O)ON1C (relative stereo)
Activity [7]: inactive
Activity (Influenza A virus): inactive
Activity (Reovirus sp.): inactive
Activity (Feline coronavirus): inactive
Activity (Human respirovirus 3): inactive
Activity [8]: inactive
Activity (Sindbis virus): inactive
Activity (Influenza B virus): inactive
Activity (Human adenovirus 2): inactive
Activity (Influenza A virus H3N2): inactive
Activity (Felid alphaherpesvirus 1): inactive

CCOP(=O)(OCC)[C@@H]1C[C@H](CN2C(=O)c3cccc4cc(NC(C)=O)cc(c34)C2=O)ON1C (relative stereo)
Activity [7]: inactive
Activity (Influenza A virus): inactive
Activity (Reovirus sp.): inactive
Activity (Feline coronavirus): inactive
Activity (Human respirovirus 3): inactive
Activity [8]: inactive
Activity (Sindbis virus): inactive
Activity (Influenza B virus): inactive
Activity (Human adenovirus 2): inactive
Activity (Influenza A virus H3N2): inactive
Activity (Felid alphaherpesvirus 1): inactive

CCOP(=O)(OCC)[C@@H]1C[C@H](CN2C(=O)c3cccc4cc([N+](=O)[O-])cc(c34)C2=O)ON1C (relative stereo)
Activity [7]: inactive
Activity (Influenza A virus): inactive
Activity (Reovirus sp.): inactive
Activity (Feline coronavirus): inactive
Activity (Human respirovirus 3): inactive
Activity [8]: inactive
Activity (Sindbis virus): inactive
Activity (Influenza B virus): inactive
Activity (Human adenovirus 2): inactive
Activity (Influenza A virus H3N2): inactive
Activity (Felid alphaherpesvirus 1): inactive

CCOP(=O)(OCC)[C@@H]1C[C@H](CN2C(=O)c3cccc4cccc(c34)C2=O)ON1C (relative stereo)
Activity [7]: inactive
Activity (Influenza A virus): inactive
Activity (Reovirus sp.): inactive
Activity (Feline coronavirus): inactive
Activity (Human respirovirus 3): inactive
Activity [8]: inactive
Activity (Sindbis virus): inactive
Activity (Influenza B virus): inactive
Activity (Human adenovirus 2): inactive
Activity (Influenza A virus H3N2): inactive
Activity (Felid alphaherpesvirus 1): inactive

Nc1nc2c(ncn2COCCO)c(=O)[nH]1 [ACYCLOVIR]
MCC [1]: > 250 µM

Nc1ccn(C[C@@H](CO)OCP(=O)(O)O)c(=O)n1 [CIDOFOVIR]
MCC [1]: > 250 µM
EC50 (Cytomegalovirus [5]): 1.02 µM

O=c1[nH]cc(F)c(=O)[nH]1 [FLUOROURACIL]
IC50 (L1210): 0.33 µM

Nc1nc2c(ncn2COC(CO)CO)c(=O)[nH]1 [GANCICLOVIR]
MCC [1]: > 100 µM
EC50 (Cytomegalovirus [4]): 6.3 µM
EC50 (Cytomegalovirus [5]): 7.1 µM

COc1cccc(N2CCN(C3=Nc4c(F)cccc4[C@H](CC(=O)O)N3c3cc(C(F)(F)F)ccc3OC)CC2)c1 [LETERMOVIR]
EC50 (Cytomegalovirus [4]): 0.0046 µM
